Values after ≈ are worked out from the molar mass of the structure shown. Active and inactive are the calls of the source. The rule behind the calls is not given here.
Columns and labels:
Staphylococcus aureus [1] = assay: Antibacterial activity against methicillin-resistant Staphylococcus aureus BAA-1695 after 20 hrs by broth microdilution method; type: functional; details: BAA-1695, 20 h
Procedure, shortened: (§1)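 Broth microdilution per CLSI in cation-adjusted Mueller-Hinton broth with 0.002% polysorbate 80. Analogues were made up as 10 mg/mL DMSO stocks, then diluted in MHB. Inoculum approx. 5×10^5 cells/mL. Incubated 20 h at 37°C; MIC taken as the lowest concentration with no visible growth. Run three times.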

Enterococcus faecalis = assay: Antibacterial activity against […] Enterococcus faecalis ATCC 29212 after 20 hrs by broth microdilution method; type: functional; details: ATCC 29212, 20 h; procedure, shortened: as §1
[2] = Binding affinity to undecaprenyl-phosphate at 1 to 4 nmol after 30 mins by TLC method
Procedure, shortened: (§2)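 Lipid II or C55-P (1 nmol) incubated with 1, 2, 3 or 4 nmol compound in 50 mM Tris/HCl pH 7.5, 30 min at rt. Extracted twice with pyridinium acetate (6 M, pH 4.2)/butanol (1:2), then washed with butanol-saturated water. Organic phase run on silica TLC in chloroform/methanol/water/ammonia (88:48:10:1) and stained with phosphomolybdic acid; loss of lipid band scored. Done twice.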

Staphylococcus aureus [3] = assay: Antibacterial activity against methicillin-sensitive Staphylococcus aureus TH 4806 after 20 hrs by broth microdilution method; type: functional; details: TH 4806, 20 h; procedure, shortened: as §1
Streptococcus pyogenes = assay: Antibacterial activity against Streptococcus pyogenes ATCC 19615 after 20 hrs by broth microdilution method; type: functional; details: ATCC 19615, 20 h
Procedure, shortened: (§3)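 CLSI broth microdilution in cation-adjusted Mueller-Hinton broth with 3% lysed horse blood for streptococci and 0.002% polysorbate 80. Compounds taken from 10 mg/mL DMSO stocks and diluted in broth. Inoculum about 5×10^5 cells/mL. After 20 h at 37 °C, MIC read as lowest concentration with no visible growth. Done three times.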

Staphylococcus aureus [4] = assay: Antibacterial activity against Staphylococcus aureus ATCC 29213 at undecaprenyl-phosphate/test compound molar ratio 0.5 to 2 preincubated with undecaprenyl-phosphate for 30 mins followed by bacterial inoculation measured after overnight incubation; type: functional
Procedure, shortened: (§4)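 Test agent at 4x or 8x its broth MIC mixed with lipid II or C55-P (2x or 0.5x molar excess over compound) in MHII broth with 0.05% tween-80, 30 min at rt; exponential S. aureus ATCC 29213 then added to final OD600 0.001. Overnight at 37 °C; growth judged by eye and plate-reader absorbance. Run two or three times.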

[5] = Binding affinity to lipid 2 at 1 to 4 nmol after 30 mins by TLC method; procedure, shortened: as §2
Staphylococcus aureus [6] = assay: Antibacterial activity against Staphylococcus aureus ATCC 29213 at lipid 2/test compound molar ratio 2 preincubated with lipid 2 for 30 mins followed by bacterial inoculation measured after overnight incubation; type: functional; procedure, shortened: as §4
Streptococcus pneumoniae = assay: Antibacterial activity against Streptococcus pneumoniae D39 after 20 hrs by broth microdilution method; type: functional; details: D39, 20 h; procedure, shortened: as §3
Staphylococcus aureus [7] = assay: Antibacterial activity against Staphylococcus aureus ATCC 29213 at lipid 2/test compound molar ratio 0.5 preincubated with lipid 2 for 30 mins followed by bacterial inoculation measured after overnight incubation; type: functional; procedure, shortened: as §4

| Structure (SMILES) | MIC (Staphylococcus aureus [1]) [µg/mL] | other results |
| --- | --- | --- |
| CC[C@@H](C)[C@@H](NC(=O)[C@@H](CCC(N)=O)NC(=O)[C@H](CO)NC(=O)[C@@H](NC(=O)[C@H](N)Cc1ccc(O)cc1)[C@@H](C)CC)C(=O)N[C@H](C(=O)N[C@@H](CO)C(=O)N[C@H]1C(=O)N[C@@H](C)C(=O)N[C@@H](CCCNC(=N)N)C(=O)N[C@@H]([C@@H](C)CC)C(=O)O[C@H]1C)[C@@H](C)CC | > 32 | – |
| CC[C@@H](C)[C@@H](NC(=O)[C@@H](CCCN)NC(=O)[C@H](CO)NC(=O)[C@@H](NC(=O)[C@H](N)Cc1ccc(-c2ccccc2)cc1)[C@@H](C)CC)C(=O)N[C@H](C(=O)N[C@@H](CO)C(=O)N[C@H]1C(=O)N[C@@H](C)C(=O)N[C@@H](CCCCN)C(=O)N[C@@H]([C@@H](C)CC)C(=O)O[C@H]1C)[C@@H](C)CC | 2 (≈ 1.58 µM) | – |
| CC[C@@H](C)[C@@H](NC(=O)[C@@H](CCC(N)=O)NC(=O)[C@H](CO)NC(=O)[C@@H](N)[C@@H](C)CC)C(=O)N[C@H](C(=O)N[C@@H](CO)C(=O)N[C@H]1C(=O)N[C@@H](C)C(=O)N[C@@H](CCCNC(=N)N)C(=O)N[C@@H]([C@@H](C)CC)C(=O)O[C@H]1C)[C@@H](C)CC | > 32 | – |
| CC[C@@H](C)[C@H]1NC(=O)[C@H](CCCNC(=N)N)NC(=O)[C@H](C)NC(=O)[C@H](NC(=O)[C@@H](N)CO)[C@H](C)CC1=O | > 32 | – |
| CC[C@@H](C)[C@@H](NC(=O)[C@@H](CCC(N)=O)NC(=O)[C@H](CO)NC(=O)[C@@H](NC(=O)[C@@H](Cc1ccccc1)NC)[C@@H](C)CC)C(=O)N[C@H](C(=O)O)[C@@H](C)CC | > 32 | – |
| CC[C@@H](C)[C@@H](NC(=O)[C@@H](CCC(N)=O)NC(=O)[C@H](CO)NC(=O)[C@@H](NC(=O)[C@H](N)Cc1ccc(N)cc1)[C@@H](C)CC)C(=O)N[C@H](C(=O)N[C@@H](CO)C(=O)N[C@H]1C(=O)N[C@@H](C)C(=O)N[C@@H](CCCNC(=N)N)C(=O)N[C@@H]([C@@H](C)CC)C(=O)O[C@H]1C)[C@@H](C)CC | > 32 | – |
| CC[C@@H](C)[C@@H](NC(=O)[C@@H](CCCNC(=N)N)NC(=O)[C@H](CO)NC(=O)[C@@H](NC(=O)[C@H](N)Cc1ccc(-c2ccccc2)cc1)[C@@H](C)CC)C(=O)N[C@H](C(=O)N[C@@H](CO)C(=O)N[C@H]1C(=O)N[C@@H](C)C(=O)N[C@@H](CCCCN)C(=O)N[C@@H]([C@@H](C)CC)C(=O)O[C@H]1C)[C@@H](C)CC | 2 (≈ 1.53 µM) | – |
| CC[C@@H](C)[C@@H](NC(=O)[C@@H](CCC(N)=O)NC(=O)[C@H](CO)NC(=O)[C@@H](NC(=O)[C@@H](Cc1ccccc1)NC(=O)CN1CCOCC1)[C@@H](C)CC)C(=O)N[C@H](C(=O)N[C@@H](CO)C(=O)N[C@H]1C(=O)N[C@@H](C)C(=O)N[C@@H](CCCNC(=N)N)C(=O)N[C@@H]([C@@H](C)CC)C(=O)O[C@H]1C)[C@@H](C)CC | > 32 | – |
| CC[C@@H](C)[C@@H](NC(=O)[C@@H](CCC(N)=O)NC(=O)[C@H](CO)NC(=O)[C@@H](NC(=O)C(Cc1ccccc1)NC)[C@@H](C)CC)C(=O)N[C@H](C(=O)N[C@@H](CO)C(=O)N[C@H]1C(=O)N[C@@H](C)C(=O)N[C@@H](CCCNC(=N)N)C(=O)N[C@@H]([C@@H](C)CC)C(=O)O[C@H]1C)[C@@H](C)CC (some centres undefined) | 2 (≈ 1.61 µM) | – |
| CC[C@@H](C)[C@@H](NC(=O)[C@@H](CCC(N)=O)NC(=O)[C@H](CO)NC(=O)[C@@H](NC(=O)[C@H](N)Cc1ccc(C)cc1)[C@@H](C)CC)C(=O)N[C@H](C(=O)N[C@@H](CO)C(=O)N[C@H]1C(=O)N[C@@H](C)C(=O)N[C@@H](CCCNC(=N)N)C(=O)N[C@@H]([C@@H](C)CC)C(=O)O[C@H]1C)[C@@H](C)CC | 2 (≈ 1.61 µM) | – |
| CC[C@@H](C)[C@@H](NC(=O)[C@@H](CCC(N)=O)NC(=O)[C@H](CO)NC(=O)[C@@H](NC(=O)[C@H](N)Cc1ccc(-c2ccc(C)cc2)cc1)[C@@H](C)CC)C(=O)N[C@H](C(=O)N[C@@H](CO)C(=O)N[C@H]1C(=O)N[C@@H](C)C(=O)N[C@@H](CCCCN)C(=O)N[C@@H]([C@@H](C)CC)C(=O)O[C@H]1C)[C@@H](C)CC | 0.5 (≈ 0.387 µM) | – |
| CC[C@@H](C)[C@@H](NC(=O)[C@@H](CCC(N)=O)NC(=O)[C@H](CO)NC(=O)[C@@H](NC(=O)[C@H](N)Cc1ccc(-c2ccccc2)cc1)[C@@H](C)CC)C(=O)N[C@H](C(=O)N[C@@H](CO)C(=O)N[C@H]1C(=O)N[C@@H](C)C(=O)N[C@@H](CCCCN)C(=O)N[C@@H]([C@@H](C)CC)C(=O)N[C@H]1C)[C@@H](C)CC | 0.25 (≈ 0.196 µM) | MIC (Enterococcus faecalis): 0.5 µg/mL (≈ 0.391 µM); Activity [2]: inactive; MIC (Staphylococcus aureus [3]): 0.25 µg/mL (≈ 0.196 µM); MIC (Streptococcus pyogenes): < 0.25 µg/mL; Activity (Staphylococcus aureus [4]): Active; Activity [5]: Active; Activity (Staphylococcus aureus [6]): inactive; MIC (Streptococcus pneumoniae): < 0.032 µg/mL; Activity (Staphylococcus aureus [7]): Active |
| CC[C@@H](C)[C@@H](NC(=O)[C@@H](CCC(=O)NCCN(C)C)NC(=O)[C@H](CO)NC(=O)[C@@H](NC(=O)[C@H](N)Cc1ccc(-c2ccccc2)cc1)[C@@H](C)CC)C(=O)N[C@H](C(=O)N[C@@H](CO)C(=O)N[C@H]1C(=O)N[C@@H](C)C(=O)N[C@@H](CCCCN)C(=O)N[C@@H]([C@@H](C)CC)C(=O)O[C@H]1C)[C@@H](C)CC | 2 (≈ 1.48 µM) | – |
| CC[C@@H](C)[C@@H](NC(=O)[C@@H](CCC(N)=O)NC(=O)[C@H](CO)NC(=O)[C@@H](NC(=O)[C@H](N)Cc1ccc(-c2ccc(-c3ccccc3)cc2)cc1)[C@@H](C)CC)C(=O)N[C@H](C(=O)N[C@@H](CO)C(=O)N[C@H]1C(=O)N[C@@H](C)C(=O)N[C@@H](CCCCN)C(=O)N[C@@H]([C@@H](C)CC)C(=O)O[C@H]1C)[C@@H](C)CC | 1 (≈ 0.738 µM) | – |
| CC[C@@H](C)[C@@H](NC(=O)[C@@H](CCC(N)=O)NC(=O)[C@H](CO)NC(=O)[C@@H](NC(=O)[C@H](N)Cc1ccc(-c2ccccc2)cc1)[C@@H](C)CC)C(=O)N[C@H](C(=O)N[C@@H](CO)C(=O)N[C@H]1C(=O)N[C@@H](C)C(=O)N[C@@H](CCCNC(=N)N)C(=O)N[C@@H]([C@@H](C)CC)C(=O)O[C@H]1C)[C@@H](C)CC | 1 (≈ 0.765 µM) | – |
| CC[C@@H](C)[C@@H](NC(=O)[C@@H](CCC(N)=O)NC(=O)[C@H](CO)NC(=O)[C@@H](NC(=O)[C@H](N)Cc1ccc(-c2ccc(C(F)(F)F)cc2)cc1)[C@@H](C)CC)C(=O)N[C@H](C(=O)N[C@@H](CO)C(=O)N[C@H]1C(=O)N[C@@H](C)C(=O)N[C@@H](CCCCN)C(=O)N[C@@H]([C@@H](C)CC)C(=O)O[C@H]1C)[C@@H](C)CC | 0.5 (≈ 0.371 µM) | – |
| CC[C@@H](C)[C@@H](NC(=O)[C@@H](CCC(N)=O)NC(=O)[C@H](CO)NC(=O)[C@@H](NC(=O)[C@@H](Cc1ccccc1)NC)[C@@H](C)CC)C(=O)N[C@H](C(=O)N[C@@H](CO)C(=O)N[C@H]1C(=O)N[C@@H](C)C(=O)N[C@@H](CCCCN)C(=O)N[C@@H]([C@@H](C)CC)C(=O)O[C@H]1C)[C@@H](C)CC | 1 (≈ 0.822 µM) | – |
| CC[C@H](C)[C@H](NC(=O)[C@H](N)Cc1ccccc1)C(=O)N[C@@H](COP(=O)(O)O)C(=O)N[C@H](CCC(N)=O)C(=O)N[C@@H](C(=O)N[C@H](C(=O)N[C@@H](CO)C(=O)N[C@H]1C(=O)N[C@@H](C)C(=O)N[C@@H](CCCNC(=N)N)C(=O)N[C@@H]([C@@H](C)CC)C(=O)O[C@H]1C)[C@@H](C)CC)C(C)C | > 32 | – |
| CC[C@@H](C)[C@@H](NC(=O)[C@@H](CCC(N)=O)NC(=O)[C@H](CO)NC(=O)[C@@H](NC(=O)[C@H](N)Cc1ccc(O[C@H]2O[C@@H](CO)[C@@H](O)[C@@H](O)[C@@H]2O)cc1)[C@@H](C)CC)C(=O)N[C@H](C(=O)N[C@@H](CO)C(=O)N[C@H]1C(=O)N[C@@H](C)C(=O)N[C@@H](CCCNC(=N)N)C(=O)N[C@@H]([C@@H](C)CC)C(=O)O[C@H]1C)[C@@H](C)CC | > 32 | – |
| CCCc1ccc(-c2ccc(C[C@@H](N)C(=O)N[C@H](C(=O)N[C@@H](CO)C(=O)N[C@H](CCC(N)=O)C(=O)N[C@@H](C(=O)N[C@H](C(=O)N[C@@H](CO)C(=O)N[C@H]3C(=O)N[C@@H](C)C(=O)N[C@@H](CCCCN)C(=O)N[C@@H]([C@@H](C)CC)C(=O)O[C@H]3C)[C@@H](C)CC)[C@H](C)CC)[C@@H](C)CC)cc2)cc1 | 0.5 (≈ 0.379 µM) | – |
